Compounds with a hit are over-represented: about 2.1% of the library has one in this group of screens.
CAL PDZ FP-1 – blocks peptide binding to human CAL PDZ domain. 330,000 tested, 0.02% active. inhibition, % at 20 µM. purified CAL PDZ, TMR-peptide fluorescence polarization, 1 h. AID 504414;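 active = highest replicate inhibition of at least 40%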;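 note: plate controls were DMSO neutral control wells for no effect and unlabeled competitor peptide control wells for full effect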
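Test system: tagged CAL PDZ domain / Buffer or medium: sodium phosphate/NaCl buffer pH 7.4 with TCEP, IgG, Thesit / Reagent: TMR-labelled reporter peptide T*-PRC34 bound in PDZ groove / Compound dosing: single point, 20 µM / Schedule: 1 h incubation at room temperature before polarization reading / Technique: fluorescence polarization (mP) / Benchmarks: unlabelled peptide, DMSO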
CAL PDZ FP-2 – inhibitors of human CAL PDZ peptide binding; purified CAL PDZ, TMR-peptide fluorescence polarization, 1 h; inhibition, % at 24.9 µM; 300,000 tested, 0.92% active; AID 602252;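 active = mean inhibition of at least 30% with at least half of replicates also reaching 30%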;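 note: 0% = DMSO neutral control and 100% = excess unlabeled competitor peptide PRC23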
ARNT TACC3 PPI – ARNT/TACC3 interaction disruption. Q9Y6A5. AlphaScreen His-ARNT PAS-B/GST-TACC3 binding, luminescence; TACC3 fragment carries E629A point mutation. inhibition, % at 9.99 µM. 390,000 tested, 0.66% active;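 active = mean inhibition of replicates at least 50% and at least half of replicates each reaching 50%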;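 note: 0% = complete ARNT plus TACC3 wells and 100% = ARNT alone without TACC3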
miR122 inh – inhibitors of miR-122 in Huh7 cells; Huh7 miR-122 Renilla luciferase sensor, 48 h; neutral wells = 0, positive control = 100; activation (reporter increase), % at 12.5 µM; 340,000 tested, 0.3% active;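 active = mean replicate activation score at least 90 and every replicate individually at or above 90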;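 note: higher luciferase means less miR-122 activity so hits act as miR-122 inhibitors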
SR-BI HDL uptake – blocks mouse SR-BI lipid uptake from DiI-HDL; ldlA[mSR-BI] CHO cells, DiI-HDL uptake fluorescence, 3 h; inhibition, % at 12.5 µM; 320,000 tested, 0.96% active;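 active = mean replicate inhibition of at least 70% and a set share of replicates each scoring 70 or more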;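 note: 0% = median of neutral control wells and 100% = median of positive control wells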
Target sequence (Q61009 whole entry, looked up): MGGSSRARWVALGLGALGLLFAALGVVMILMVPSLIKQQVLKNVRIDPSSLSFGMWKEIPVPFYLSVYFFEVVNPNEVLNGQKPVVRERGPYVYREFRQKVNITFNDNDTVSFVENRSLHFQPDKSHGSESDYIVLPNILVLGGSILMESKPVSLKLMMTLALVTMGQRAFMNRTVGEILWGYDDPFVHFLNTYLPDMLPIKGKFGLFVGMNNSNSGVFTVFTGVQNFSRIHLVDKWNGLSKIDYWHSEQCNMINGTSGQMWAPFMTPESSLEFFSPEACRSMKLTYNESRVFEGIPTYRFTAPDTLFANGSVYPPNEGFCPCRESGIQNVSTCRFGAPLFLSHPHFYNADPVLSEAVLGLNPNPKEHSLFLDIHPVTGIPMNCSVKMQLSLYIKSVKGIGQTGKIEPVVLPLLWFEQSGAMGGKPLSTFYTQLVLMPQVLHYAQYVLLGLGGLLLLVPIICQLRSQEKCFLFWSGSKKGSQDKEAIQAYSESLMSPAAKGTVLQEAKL
SR-BI DiI-HDL act – enhances SR-BI lipid uptake from DiI-HDL; CHO ldlA[mSR-BI] cells, DiI-HDL uptake fluorescence, 3 h; 100 = double the neutral-control signal; activation, % at 12.5 µM; 320,000 tested, 0.096% active; AID 504775;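 active = mean replicate activation of at least 60% and every replicate at or above 60%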;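 note: 0% = median plate neutral-control signal and 100% = twice that signal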
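Material – SR-BI-overexpressing, LDLR-lacking CHO cells · Medium – BSA-supplemented, HEPES-buffered Ham's F12, pH 7.4 · Doses – single concentration · Times – compound with DiI-HDL co-incubation, 3 h at 37 °C · Measured by – bottom-read fluorescence, 550/595 nm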
Active calls of the source: *; x = not tested or not shown; [ ] = another dose, or the depositor's remark.

SMILES	CAL PDZ FP-1	CAL PDZ FP-2	ARNT TACC3 PPI	miR122 inh	SR-BI HDL uptake	SR-BI DiI-HDL act
CC(C)NC(=O)COc1coc(CN2CCN(c3ccccc3F)CC2)cc1=O	-1.0	60.3*	2.1	-3.8	-8.3	8.3
CCC(CC)C(=O)Nc1cc(C(=O)OC)ccc1C(=O)OC	-2.4	-1.8	-8.6	x	-66.6	66.6*
O=C1CNC(=S)N1CCCn1ccnc1	-1.7	0.8	60.1*	-1.8	x	x
O=C1COc2ccc(S(=O)(=O)Nc3ccc(F)cc3)cc2N1	0.0	8.3	11.6	112.3*	-11.2	11.2
Cc1cc(/C=N/NC(=O)c2cccc([N+](=O)[O-])c2)c(C)n1-c1ccc(Cl)cc1Cl	x	-5.3	-4.2	-1.7	88.9*	-88.9
CC(C)(C)C(=O)NC(=S)Nc1ccc(S(=O)(=O)Nc2nccs2)cc1	-0.1	4.0	-10.4	x	0.7	-0.7
CCCCCCSc1cccc(-c2nc3ccc(C)cn3c2NC2CCCCC2)c1	-0.7	-1.8	2.6	8.3	-3.7	3.7
Cc1noc(C)c1NC(=O)Nc1ccc2c(c1)C(=O)N([C@H](C)CO)C[C@@H](C)[C@H](CN(C)S(=O)(=O)c1ccc(Cl)cc1)OCCCC[C@@H](C)O2	x	x	6.4	-9.9[16.7 µM]	x	x
O=C(CN1C(=O)c2cccc3cccc1c23)N1CCN(Cc2ccc3c(c2)OCO3)CC1	-1.7	-1.1	-0.2	11.9	15.6	-15.6
O=C(Nc1cccnc1)c1cc(-c2ccccc2)on1	x	122.3*	-2.7	-1.8	-24.2	24.2
CC1N(C)c2cc(NC(=O)c3ccco3)ccc2C1(C)C (stereo not drawn)	-37.9	-193.4	15.2	x	-139.5	139.5*
OC[C@@H]1[C@H](c2ccc(/C=C/c3ccccc3)cc2)[C@@H]2CN(Cc3ccncc3)CCCCN12	x	x	4.9	5.1[16.7 µM]	x	x
O=C(Nc1cccc(C(F)(F)F)c1)Nc1ccc(N2CCCC2)c(S(=O)(=O)Nc2ccccc2Cl)c1	-1.4	-8.5	-2.9	x	91.0*	-91.0
S=C(NCCN1CCOCC1)N/N=C/c1cccs1	-1.9	-1.5	3.8	x	-10.1	10.1
N#CCCN(Cc1ccccc1)S(=O)(=O)c1cccs1	x	61.5*	-24.8	x	10.3	-10.3
C[C@@H]1CN([C@@H](C)CO)C(=O)c2cc(NC(=O)Cc3cn(C)c4ccccc34)ccc2O[C@@H]1CN(C)C(=O)Nc1ccc(F)cc1	x	x	x	-4.0[16.7 µM]	x	x
C[C@H](NC(=O)C[C@@H]1CC[C@@H](NC(=O)C2CCOCC2)[C@H](CO)O1)c1ccccc1	x	x	-0.8	x	x	x
CCN1C(c2ccccc2)=C(c2ccccc2)S/C1=C/C=C1\SC(=S)N(C)C1=O	-1.9	36.1*	0.3	x	-16.5	16.5
Cc1ccc(C(=O)c2cc([N+](=O)[O-])ccc2N2CCOCC2)c(C)c1	-0.8	-0.5	-9.7	48.8	81.0*	-81.0
O=C(O)C(c1ccccc1)N1C(=O)/C(=C/c2cccs2)SC1=S (stereo not drawn)	-1.9	x	65.2*	-0.4	x	x
CCOc1ccc2c(c1)c(C(C)=O)c(C)n2-c1ccccc1	-2.4	-1.0	-7.3	5.6	73.7*	-73.7
O=S(=O)(Nc1cccc(-n2cnnn2)c1)c1cc(Br)ccc1Br	-1.2	-4.4	6.7	108.4*	-23.4	23.4
COc1ccc(C(=O)NN)cc1COc1ccc(Br)cc1	-12.6	x	-0.9	5.1	97.4*	-97.4
CC(=O)Nc1nc2ccc(S(=O)(=O)N3CCCC3)cc2s1	-2.9	1.8	-4.0	-4.1	15.3	-15.3
Cc1ccc2c(=O)cc(C(=O)Nc3ccc(S(=O)(=O)Nc4onc(C)c4C)cc3)oc2c1	-3.8	x	7.9	x	-29.5	29.5
CNS(=O)(=O)c1cccc(C(=O)NCC(c2ccco2)N(C)C)c1 (stereo not drawn)	-0.8	3.1	-1.0	-4.0	x	x
Cc1ccc(CNS(=O)(=O)c2ccc(C(F)(F)F)cc2)n1C	0.6	57.9*	0.1	-0.2	5.1	-5.1

Screening data deposited in PubChem by Broad Institute.
